From PubChem
CendR NRP1 mod = NRP-1/CendR interaction modulation; O14786; FAM-RPARPAR peptide binding to NRP-1, fluorescence polarization; inhibition, % at 25 µM; 0.85% of 360,000 active;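 active means inhibition or corrected inhibition above about 18%, plus a signal ratio from 0.5 to 1.5, limit read from the data, passing the limit was not always enough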
Target sequence (O14786 whole entry, looked up): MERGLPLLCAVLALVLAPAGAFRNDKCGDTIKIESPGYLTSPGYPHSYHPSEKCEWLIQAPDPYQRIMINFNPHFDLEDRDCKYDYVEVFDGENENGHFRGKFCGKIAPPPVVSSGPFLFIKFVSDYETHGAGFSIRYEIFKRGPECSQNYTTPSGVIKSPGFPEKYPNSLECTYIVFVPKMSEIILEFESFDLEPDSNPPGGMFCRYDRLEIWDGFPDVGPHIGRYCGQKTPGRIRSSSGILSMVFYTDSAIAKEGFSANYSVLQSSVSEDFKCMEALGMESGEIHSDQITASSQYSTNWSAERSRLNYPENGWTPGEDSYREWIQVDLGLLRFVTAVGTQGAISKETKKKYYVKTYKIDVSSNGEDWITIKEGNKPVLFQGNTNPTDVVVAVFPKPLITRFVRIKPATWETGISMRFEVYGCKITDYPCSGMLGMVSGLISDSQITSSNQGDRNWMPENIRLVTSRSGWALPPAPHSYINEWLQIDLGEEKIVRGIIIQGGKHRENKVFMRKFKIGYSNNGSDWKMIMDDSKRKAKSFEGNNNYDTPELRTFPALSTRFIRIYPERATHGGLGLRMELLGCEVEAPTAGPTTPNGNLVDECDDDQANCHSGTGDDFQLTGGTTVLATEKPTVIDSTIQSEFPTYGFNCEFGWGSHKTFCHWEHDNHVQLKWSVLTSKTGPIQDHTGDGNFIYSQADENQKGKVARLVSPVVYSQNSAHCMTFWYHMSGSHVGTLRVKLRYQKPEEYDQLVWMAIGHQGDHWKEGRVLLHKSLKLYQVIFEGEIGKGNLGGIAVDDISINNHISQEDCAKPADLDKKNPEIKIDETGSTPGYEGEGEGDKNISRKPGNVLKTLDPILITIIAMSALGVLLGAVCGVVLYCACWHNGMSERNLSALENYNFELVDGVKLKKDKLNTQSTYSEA
ABCB6 inh 2 = inhibitors of human ABC transporter ABCB6 | Q9NP58 | fluorescence ratio to DMSO, % at 10 µM | 0.19% of 360,000 active | K562-ABCB6 porphyrin accumulation, flow cytometry, 1 h; active compounds read low;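 active means fluorescence ratio to DMSO below 75%, the collection mean minus 3 SD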;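 further: signal is porphyrin accumulated inside mitochondria; 100% equals median channel fluorescence of DMSO control wells; lower ratio means ABCB6 inhibition with less porphyrin fluorescence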
Arrestin-AP2 inh = blocks beta-arrestin peptide binding to AP2 adaptin; 0.31% of 340,000 active; inhibition, % at 10 µM; FITC-arrestin peptide / GST-AP2 beads, flow cytometry; AP2 beta2 appendage carries R879A mutation;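 active means inhibition above a set limit, near 3 SD of compounds lacking own fluorescence, cut at about 54% in these data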;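 further: plate controls were DMSO wells for no effect and 5 µM unlabelled arrestin peptide for full effect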
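System: GST-AP2 R879A glutathione beads; medium: PBS, Tween 20 0.05%, BSA 0.1%; reagent: fluorescein-tagged arrestin peptide at 50 nM final; schedule: pre-incubation 12 min, peptide binding 1 h, room temperature; detection: flow cytometry, FL1 (488/535 nm); read-out: inhibition as reduced fluorescein signal on beads, percent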
Myeloid diff 2 = compounds promoting myeloid differentiation; ER-HoxA9 myeloid progenitors, lysozyme-GFP differentiation, flow cytometry; calls only at 10 µM; 1% of 360,000 active;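 active means normalized GFP-positive differentiation at or above the plate's own cutoff, the solvent-only control mean plus 3 SD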;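 further: cells exposed to compound for four days before flow analysis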
ATG4B inhibitor = blocks human ATG4B protease cleavage of LC3 substrate; inhibition, % at 8.33 µM; Q9Y4P1; ATG4B cleavage of LC3-PLA2, NBD-HPC fluorescence, 1 h; AID 504462; 0.51% of 340,000 active; in the data active means inhibition above about 40%
Exocytosis inh = blocks lytic granule exocytosis | 0.66% of 360,000 active | TALL-104 LAMP-1 surface exposure, flow cytometry; cells stimulated with thapsigargin and PMA | inhibition, % at 10 µM;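 active means inhibition above about 55%, limit read from the data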
Myeloid diff CP1 = compounds promoting myeloid differentiation. ER-HoxA9 myeloid progenitors, GFP/Mac1 double-positive flow. calls only. 2% of 2,300 active. shares compounds with Myeloid diff 2;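 active means share of green or green-and-red cells above 9 and 9% in run 1 or 4 and 3% in run 2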
GFP autofluor = counter-screen for myeloid differentiation promoters: compound fluorescence; ER-HoxA9 myeloid progenitors, no estrogen, GFP autofluorescence flow cytometry; vehicle wells 0%, positive control 100%; 7.4% of 2,300 active; fluorescence response, % (concentration not given with the values); shares compounds with Myeloid diff 2;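 active means over 5% cells positive for green fluorescent reporter, or over 2% positive for both it and APC stain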;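 further: range taken on the double positive population between DMSO and positive control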
An asterisk follows results filed as active; i = inactive; ? = inconclusive; . = not tested or not shown; + = active, no number; ! = not active in a repeat. An excerpt weighted towards active compounds, which were near 3.3% of everything screened.

SMILES	CendR NRP1 mod	ABCB6 inh 2	Arrestin-AP2 inh	Myeloid diff 2	ATG4B inhibitor	Exocytosis inh	Myeloid diff CP1	GFP autofluor
Cc1ccc(C)c(N=Nc2nc3ccccc3n2C)c1	17	92	-3	+	-2	6	i	0
O=C(C1CC1)N1N=C(c2ccc(F)cc2)CC1(O)C(F)(F)F (centres undefined)	8	104	2	i	-2	-4	.	.
O=C(CNC(=O)c1ccc2c(c1)OCO2)N/N=C/c1cccc([N+](=O)[O-])c1	0	105	15	i	-5	-2	.	.
CCO[C@@H]1OC(C(=O)NCc2ccccc2)=C[C@H](c2csc3ccccc23)[C@H]1CCCO	-16	94	11	i	-7	11	i	0
CC1CN(C(=O)CN2C(=O)NC3(CCCCCCC3)C2=O)CC(C)O1 (centres undefined)	-1	103	4	+	-4	0	i	1
COc1ccc(CCNC(=O)COC(=O)/C=C/c2cc(OC)ccc2OC)cc1	10	101	8	i	-3	-4	.	.
C[C@@H]1CN([C@H](C)CO)C(=O)c2cc(Br)cnc2O[C@@H]1CN(C)C(=O)NC1CCCC1	-8	103	.	i	.	-4	.	.
Cc1ccc(-n2nnnc2CNC(=O)c2ccc([N+](=O)[O-])o2)cc1C	-4	97	0	+	-3	-2	i	0
O=C(O)c1ccc(-c2nc(-c3ccc(Cl)cc3Cl)cs2)cc1	3	95	-4	i	-1	-4	.	.
CCCCn1c(N)c(N(Cc2ccccc2OC)C(=O)CN2C(=O)NC(C)(c3ccccc3)C2=O)c(=O)[nH]c1=O (centres undefined)	-6	98	15	i	-5	8	.	.
COc1ccc(-c2nc3n(c(=O)c2C#N)CCCS3)cc1	5	103	6	i	2	2	.	.
O=C(Cc1cccc(NC(=O)C2CCN(C(=O)C3CCC3)CC2)c1)Nc1cccc(C(=O)N2CCCC2)c1	-3	98	35	i	-5	-1	i	0
CN(C)S(=O)(=O)c1ccc(C(=O)NCC[N+]2(C)CCCCCC2)o1	0	94	-15	i	0	-5	.	.
CCOc1ccccc1C(=O)Nc1ccc(S(=O)(=O)Nc2cc(OC)nc(OC)n2)cc1	2	92	23	i	-9	-1	.	.
O=C(O)CCC(=O)Nc1ccc(Cc2ccc(NC(=O)CCC(=O)O)cc2)cc1	-2	103	17	+	-2	1	i	0
CCOc1ccccc1NC(=O)C(OC(=O)c1ccc(NC(=O)CC#N)cc1)c1ccccc1 (centres undefined)	-47	87	-8	+	-12	-5	i	5.3*
CC(=O)Nc1nc(-c2ccc([N+](=O)[O-])cc2)cs1	8	97	4	i	-10	9	.	.
COc1ccc(NS(=O)(=O)c2ccc3nc(COc4ccc(Cl)c(C)c4)[nH]c3c2)cc1	-4	95	46	i	5	-1	.	.
CCN1C(=O)[C@H]2[C@@H](c3ccc(-c4ccc(OC)cc4)cc3)N3CCCC[C@@]3(C(=O)OC)[C@H]2C1=O	7	101	-2	i	-6	-7	.	.
CC1Nc2ncnc(N3CCc4ccccc4C3)c2N(Cc2ccc(Br)cc2)C1=O (centres undefined)	-52	100	2	+!	8	8	i	0
COc1nc(C)ccc1-c1noc(-c2ccccn2)n1	-11	103	-4	i	3	-2	i	0
Cc1nc(-c2cccc(Cl)c2)n[nH]1	0	91	1	i	-6	-1	.	.
O=C(C[C@H]1C/C=C\C[C@H](NC(=O)OCC2c3ccccc3-c3ccccc32)C(=O)OC[C@@H]2CCCN2C1=O)NCCO	17	100	3	i	0	-1	.	.
CCc1cc2ccccc2nc1SCC(=O)N1CCN(C(=O)c2ccco2)CC1	-3	100	23	i	-3	0	.	.
COc1ccccc1/C=C/C=C1\Oc2c(ccc(O)c2CN2CCN(CCO)CC2)C1=O	137	109	45	i	-4	16	i	0
SMILES	CendR NRP1 mod	ABCB6 inh 2	Arrestin-AP2 inh	Myeloid diff 2	ATG4B inhibitor	Exocytosis inh	Myeloid diff CP1	GFP autofluor
CC1=[N+](CC(=O)c2ccccc2)CCn2cccc21	6	117	14	+	9	-1	i	1
CCCCCCN1C[C@H](O)[C@@H](n2cc(C3CC3)nn2)C[C@@H]1c1ccc(C)cc1	-9	101	.	i	.	-3	.	.
O=C(Nc1ccc2c(c1)OCO2)c1cc(-c2ccccc2Cl)on1	-12	98	2	i	18	17	.	.
COc1ccccc1NC(=O)CSc1nnc(-c2ccco2)n1Cc1ccco1	-14	97	-1	i	0	-1	i	1
Clc1cccc(Cl)c1C[n+]1ccc2ccccc2c1	-8	125	6	i	-8	18	.	.
Cn1cc(CN2CCC(C(=O)NC(c3ccc(-c4ccccc4)cc3)c3cnccn3)CC2)c2ccccc21 (centres undefined)	-6	94	.	?	.	17	.	.
COc1cccc(/C=N/NC(=O)c2cc(-c3cccn3C)n[nH]2)c1O	1	98	-2	i	30	-1	i	0
CCOC(=O)C1(C)CCCN(C(=O)c2c(F)cccc2F)C1 (centres undefined)	-8	102	.	i	.	0	.	.
CCOC(=O)C1=CN(CC)S(=O)(=O)NC1CC (centres undefined)	-4	104	49	i	8	-5	.	.
O=C(N/N=C/c1ccncc1)c1cc2ccccc2cc1O	1	104	-6	i	-2	29	.	.
Cc1c(C(=O)N2CCC(C)(C(=O)NS(=O)(=O)C3CC3)C2)oc2ccccc12 (centres undefined)	-8	106	.	i	.	6	.	.
CN(C)c1ccc(-c2sc(Nc3ccccc3)n[n+]2-c2ccc(F)cc2)cc1	-209	377	3	i	15	-2	.	.
CCCOc1ccc(C(=O)CCC(=O)OCC(=O)N2CCN(S(=O)(=O)c3ccc(C)cc3C)CC2)cc1	-8	101	-5	i	-5	20	.	.
Cc1ccccc1S(=O)(=O)N(C)C[C@@H]1OCc2cnnn2CCCC(=O)N([C@@H](C)CO)C[C@H]1C	-3	101	.	i	.	5	.	.
Cc1nnc(SCC(=O)NNC(=O)c2ccc(Br)cc2)n1C	9	97	22	i	11	-1	.	.
